Columns and labels:
[1] = target: T1, 5-hydroxytryptamine receptor 1A (Homo sapiens) (UniProt P08908); experiment: Agonist activity at human recombinant 5-HT1A receptor expressed in HeLa cells after 30 mins by [35S]GTPgammaS binding assay relative to control; type: functional, cell-based
T1 sequence (whole entry): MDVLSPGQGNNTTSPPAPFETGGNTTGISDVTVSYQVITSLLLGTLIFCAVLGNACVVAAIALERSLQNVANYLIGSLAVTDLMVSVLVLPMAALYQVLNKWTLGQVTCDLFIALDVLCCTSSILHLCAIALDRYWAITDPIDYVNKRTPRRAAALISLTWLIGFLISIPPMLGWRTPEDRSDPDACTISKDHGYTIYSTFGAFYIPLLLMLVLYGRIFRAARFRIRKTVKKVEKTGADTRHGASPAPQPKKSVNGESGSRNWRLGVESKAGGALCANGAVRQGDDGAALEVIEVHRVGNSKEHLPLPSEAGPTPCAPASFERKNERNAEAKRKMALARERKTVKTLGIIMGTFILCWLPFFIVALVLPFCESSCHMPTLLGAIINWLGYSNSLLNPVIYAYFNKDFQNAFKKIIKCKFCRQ
Outline: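 HeLa membranes (50–70 µg protein) in 20 mM HEPES, 3 mM MgSO4, 120 mM NaCl, pH 7.4, preincubated 20 min at 30 °C with 30 µM GDP and drug (0.01 nM–10 µM), then 200 pM [35S]GTPγS added for 30 min at 30 °C. Nonspecific binding with 10 µM GTPγS. Filtration and scintillation counting. Data expressed as % increase over basal, 8-OH-DPAT maximum = 100%. Emax and pD2 derived.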

[2] = target: T1, 5-hydroxytryptamine receptor 1A (Homo sapiens); experiment: Agonist activity at human recombinant 5-HT1A receptor expressed in HeLa cells after 30 mins by [35S]GTPgammaS binding assay; type: functional, cell-based
Outline: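 HeLa membranes expressing human 5-HT1A (50–70 µg protein) in 20 mM HEPES, 3 mM MgSO4, 120 mM NaCl pH 7.4 with 30 µM GDP; test drug 0.01 nM–10 µM, 20 min at 30 °C, then 200 pM [35S]GTPγS for 30 min at 30 °C. Nonspecific with 10 µM GTPγS; filtration and scintillation counting. Emax as % of maximal 8-OH-DPAT stimulation; pD2 = −log EC50.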

[3] = target: T2, Alpha-1B adrenergic receptor (Homo sapiens, UniProt P35368); experiment: Displacement of [3H]prazosin from human recombinant alpha1B adrenoceptor expressed in CHO cells after 30 mins by liquid scintillation counting; type: cell-based
T2 sequence (P35368 whole entry): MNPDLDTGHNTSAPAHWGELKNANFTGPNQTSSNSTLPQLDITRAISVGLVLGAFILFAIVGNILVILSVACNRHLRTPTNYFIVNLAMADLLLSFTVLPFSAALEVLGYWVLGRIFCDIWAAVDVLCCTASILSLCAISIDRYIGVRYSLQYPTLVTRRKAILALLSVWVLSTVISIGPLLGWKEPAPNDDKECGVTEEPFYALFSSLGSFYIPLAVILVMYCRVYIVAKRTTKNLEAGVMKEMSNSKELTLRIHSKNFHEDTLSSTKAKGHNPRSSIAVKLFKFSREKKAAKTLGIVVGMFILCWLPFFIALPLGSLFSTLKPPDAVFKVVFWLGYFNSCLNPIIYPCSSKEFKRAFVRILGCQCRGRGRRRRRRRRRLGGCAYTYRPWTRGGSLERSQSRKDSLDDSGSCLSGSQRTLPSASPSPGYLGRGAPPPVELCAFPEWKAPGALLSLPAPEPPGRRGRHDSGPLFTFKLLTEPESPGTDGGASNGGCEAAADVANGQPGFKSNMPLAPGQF
Outline: (§1)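 CHO cells were stably transfected by electroporation with each human α1 subtype. Membranes (70 µg protein) were incubated in 50 mM Tris pH 7.4 with 0.1–0.4 nM [3H]prazosin and competitor (1 pM–1 µM) for 30 min at 25 °C. Nonspecific binding with 10 µM tamsulosin. Filtration and scintillation counting. pKi from 2–3 experiments in duplicate.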

[4] = target: T3, Alpha-1D adrenergic receptor (Homo sapiens, UniProt P25100); experiment: Displacement of [3H]prazosin from human recombinant alpha1D adrenoceptor expressed in CHO cells after 30 mins by liquid scintillation counting; type: cell-based; outline: as §1
T3 sequence (P25100 whole entry): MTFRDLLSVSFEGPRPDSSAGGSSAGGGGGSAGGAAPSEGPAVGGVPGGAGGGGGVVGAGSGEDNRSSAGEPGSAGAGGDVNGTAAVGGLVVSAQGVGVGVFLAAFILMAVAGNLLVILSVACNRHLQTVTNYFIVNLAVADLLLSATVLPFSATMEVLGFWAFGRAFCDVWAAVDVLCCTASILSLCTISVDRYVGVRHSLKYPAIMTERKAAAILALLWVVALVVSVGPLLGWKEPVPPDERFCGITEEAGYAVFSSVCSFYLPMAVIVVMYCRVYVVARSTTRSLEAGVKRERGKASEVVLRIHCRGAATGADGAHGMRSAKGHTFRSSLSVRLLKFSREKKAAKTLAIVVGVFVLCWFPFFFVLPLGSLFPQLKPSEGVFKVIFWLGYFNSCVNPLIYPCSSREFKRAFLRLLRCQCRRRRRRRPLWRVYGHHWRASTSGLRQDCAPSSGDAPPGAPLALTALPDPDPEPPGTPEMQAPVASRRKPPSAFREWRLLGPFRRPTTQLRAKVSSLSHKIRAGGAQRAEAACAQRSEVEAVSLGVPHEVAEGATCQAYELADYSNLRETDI

[5] = target: T4, 5-hydroxytryptamine receptor 1A (Homo sapiens, UniProt P08908); experiment: Displacement of [3H]8-OH-DPAT from human recombinant 5-HT1A receptor expressed in HeLa cells after 30 mins by liquid scintillation counting; type: cell-based
T4 sequence (P08908 whole entry): T1 sequence (whole entry)
Outline: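 HeLa cells stably carrying genomic clone G-21 were grown in DMEM with 10% FCS, then lysed in Tris/EDTA pH 7.4. Membranes (80–90 µg protein) were incubated in 50 mM Tris, 2.5 mM MgCl2, 10 µM pargyline, pH 7.4, with 1 nM [3H]8-OH-DPAT and competitor (1 pM–1 µM) for 30 min at 30 °C, in triplicate. Nonspecific binding with 10 µM 5-HT. pKi from 2–3 experiments.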

Emax [1]: 139%
pD2 [2]: 8.13
Ki [3]: 479 nM
Ki [4]: 42.7 nM
Ki [5]: 117 nM
SMILES: COc1ccccc1N1CCN(CC2COC3(CC[S+]([O-])CC3)O2)CC1 (stereo not given)

Reference: ChEMBL document CHEMBL3351355, “Structure-affinity/activity relationships of 1,4-dioxa-spiro[4.5]decane based ligands at α1 and 5-HT1A receptors” (Eur J Med Chem, 2014)
